Assay results from ChEMBL document CHEMBL4368872, “Synthesis and anticonvulsant activity of phenoxyacetyl derivatives of amines, including aminoalkanols and amino acids” (Medchemcomm, 2018).
Calls of active or inactive are those of the source. The calls are words filed in the database; no cut-off is given here.

Experiments:
Mus musculus [1] = test: Anticonvulsant activity in CF-1 mouse model of maximal electroshock-induced seizure assessed as suppression of tonic hind limb extension at 30 mg/kg, ip measured at 0.5 hrs post dose; format: functional, organism-based
How it was run: (§1)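 Mice dosed i.p. and given maximal electroshock at 50 mA. Read-out is protection, reported as number protected / number tested at 0.25, 0.5, 1 and 4 h after dosing.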

Salmonella typhimurium [2] = test: Antimutagenic activity against Salmonella typhimurium TA100 assessed as inhibition of NaN3-induced mutation at 500 ug/plate preincubated for 30 mins followed by top agar addition and measured after 48 hrs in presence of liver S9 fraction by Ames test relative to control; format: organism-based; conditions: salmonella enterica subsp. enterica serovar typhimurium, s9, 48 h
Mus musculus [3] = test: Anticonvulsant activity in CF-1 mouse model of subcutaneous pentylenetetrazole-induced seizure assessed as reduction in convulsions at 300 mg/kg, ip measured at 4 hrs post dose; format: functional, organism-based
How it was run: (§2)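 Mice dosed i.p., then given pentylenetetrazole 85 mg/kg in 0.9% NaCl s.c. into the posterior midline of the neck. Seizures watched for at least 30 min. Scored as protected / tested at 0.5 and 4 h.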

[4] = Neurotoxicity in CF-1 mouse at 30 mg/kg, ip measured after 0.5 hrs by rotarod test; format: toxicity, organism-based; conditions: in vivo
How it was run: (§3)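 Mice dosed i.p. were placed on a 1 in. knurled rod turning at 6 rpm. Toxicity was scored as failure to keep balance for at least 1 min, i.e. falling off three or more times. Results are reported as animals showing toxicity / animals tested at each time point.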

Salmonella typhimurium [5] = test: Antimutagenic activity against Salmonella typhimurium TA100 assessed as inhibition of NaN3-induced mutation at 250 ug/plate preincubated for 30 mins followed by top agar addition and measured after 48 hrs in presence of liver S9 fraction by Ames test relative to control; format: organism-based; conditions: salmonella enterica subsp. enterica serovar typhimurium, s9, 48 h
[6] = Mutagenicity in Salmonella typhimurium TA100 assessed as mutagenicity index at 50 to 500 ug/plate preincubated for 30 mins followed by top agar addition and measured after 48 hrs in absence of liver S9 fraction by Ames test; format: toxicity; conditions: salmonella enterica subsp. enterica serovar typhimurium, s9, 48 h
How it was run: (§4)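 Ames plate incorporation in S. typhimurium TA100 or TA1535, with or without S9. Overnight culture, compound in DMSO (50–500 µg per plate) and buffer or S9 mix preincubated 30 min at 37 °C, then top agar on glucose minimal agar. Incubated 48 h at 37 °C, revertants counted in triplicate. Vehicle negative control; NaN3 (−S9) and 2AA (+S9) positive controls. MI = revertants with compound / negative-control revertants; MI ≥ 2 with dose-response counts as positive.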

Mus musculus [7] = test: Anticonvulsant activity in CF-1 mouse model of subcutaneous pentylenetetrazole-induced seizure assessed as reduction in convulsions at 100 mg/kg, ip measured at 0.5 hrs post dose; format: functional, organism-based; how it was run: as §2
Salmonella typhimurium [8] = test: Antimutagenic activity against Salmonella typhimurium TA100 assessed as inhibition of NaN3-induced mutation at 50 ug/plate preincubated for 30 mins followed by top agar addition and measured after 48 hrs in presence of liver S9 fraction by Ames test relative to control; format: organism-based; conditions: salmonella enterica subsp. enterica serovar typhimurium, s9, 48 h
Mus musculus [9] = test: Anticonvulsant activity in CF-1 mouse model of subcutaneous pentylenetetrazole-induced seizure assessed as reduction in convulsions at 30 mg/kg, ip measured at 4 hrs post dose; format: functional, organism-based; how it was run: as §2
Mus musculus [10] = test: Anticonvulsant activity in CF-1 mouse model of subcutaneous pentylenetetrazole-induced seizure assessed as reduction in convulsions at 30 mg/kg, ip measured at 0.5 hrs post dose; format: functional, organism-based; how it was run: as §2
[11] = Neurotoxicity in CF-1 mouse at 100 mg/kg, ip measured after 4 hrs by rotarod test; format: toxicity, organism-based; conditions: in vivo; how it was run: as §3
Mus musculus [12] = test: Anticonvulsant activity in CF-1 mouse model of maximal electroshock-induced seizure assessed as suppression of tonic hind limb extension at 100 mg/kg, ip measured at 0.5 hrs post dose; format: functional, organism-based; how it was run: as §1
[13] = Neurotoxicity in CF-1 mouse at 300 mg/kg, ip measured after 4 hrs by rotarod test; format: toxicity, organism-based; conditions: in vivo; how it was run: as §3
Salmonella typhimurium [14] = test: Antimutagenic activity against Salmonella typhimurium TA100 assessed as inhibition of NaN3-induced mutation at 100 ug/plate preincubated for 30 mins followed by top agar addition and measured after 48 hrs in presence of liver S9 fraction by Ames test relative to control; format: organism-based; conditions: salmonella enterica subsp. enterica serovar typhimurium, s9, 48 h
[15] = Mutagenicity in Salmonella typhimurium TA1535 assessed as mutagenicity index at 50 to 500 ug/plate preincubated for 30 mins followed by top agar addition and measured after 48 hrs in presence of liver S9 fraction by Ames test; format: toxicity, subcellular; conditions: salmonella enterica subsp. enterica serovar typhimurium, s9, 48 h; how it was run: as §4
[16] = Neurotoxicity in CF-1 mouse at 30 mg/kg, ip measured after 4 hrs by rotarod test; format: toxicity, organism-based; conditions: in vivo; how it was run: as §3
Salmonella typhimurium [17] = test: Antimutagenic activity against Salmonella typhimurium TA1535 assessed as inhibition of NaN3-induced mutation at 250 ug/plate preincubated for 30 mins followed by top agar addition and measured after 48 hrs in presence of liver S9 fraction by Ames test relative to control; format: organism-based; conditions: salmonella enterica subsp. enterica serovar typhimurium, s9, 48 h
Mus musculus [18] = test: Anticonvulsant activity in CF-1 mouse model of subcutaneous pentylenetetrazole-induced seizure assessed as reduction in convulsions at 100 mg/kg, ip measured at 4 hrs post dose; format: functional, organism-based; how it was run: as §2
Mus musculus [19] = test: Anticonvulsant activity in CF-1 mouse model of maximal electroshock-induced seizure assessed as suppression of tonic hind limb extension at 300 mg/kg, ip measured at 4 hrs post dose; format: functional, organism-based; how it was run: as §1
[20] = Mutagenicity in Salmonella typhimurium TA100 assessed as mutagenicity index at 50 to 500 ug/plate preincubated for 30 mins followed by top agar addition and measured after 48 hrs in presence of liver S9 fraction by Ames test; format: toxicity, subcellular; conditions: salmonella enterica subsp. enterica serovar typhimurium, s9, 48 h; how it was run: as §4
Mus musculus [21] = test: Anticonvulsant activity in CF-1 mouse model of maximal electroshock-induced seizure assessed as suppression of tonic hind limb extension at 100 mg/kg, ip measured at 4 hrs post dose; format: functional, organism-based; how it was run: as §1
Mus musculus [22] = test: Anticonvulsant activity in CF-1 mouse model of maximal electroshock-induced seizure assessed as suppression of tonic hind limb extension at 300 mg/kg, ip measured at 0.5 hrs post dose; format: functional, organism-based; how it was run: as §1
Salmonella typhimurium [23] = test: Antimutagenic activity against Salmonella typhimurium TA1535 assessed as inhibition of NaN3-induced mutation at 500 ug/plate preincubated for 30 mins followed by top agar addition and measured after 48 hrs in presence of liver S9 fraction by Ames test relative to control; format: organism-based; conditions: salmonella enterica subsp. enterica serovar typhimurium, s9, 48 h
Salmonella typhimurium [24] = test: Antimutagenic activity against Salmonella typhimurium TA1535 assessed as inhibition of NaN3-induced mutation at 100 ug/plate preincubated for 30 mins followed by top agar addition and measured after 48 hrs in presence of liver S9 fraction by Ames test relative to control; format: organism-based; conditions: salmonella enterica subsp. enterica serovar typhimurium, s9, 48 h
Mus musculus [25] = test: Anticonvulsant activity in CF-1 mouse model of subcutaneous pentylenetetrazole-induced seizure assessed as reduction in convulsions at 300 mg/kg, ip measured at 0.5 hrs post dose; format: functional, organism-based; how it was run: as §2
[26] = Mutagenicity in Salmonella typhimurium TA1535 assessed as mutagenicity index at 50 to 500 ug/plate preincubated for 30 mins followed by top agar addition and measured after 48 hrs in absence of liver S9 fraction by Ames test; format: toxicity; conditions: salmonella enterica subsp. enterica serovar typhimurium, s9, 48 h; how it was run: as §4
[27] = Neurotoxicity in CF-1 mouse at 300 mg/kg, ip measured after 0.5 hrs by rotarod test; format: toxicity, organism-based; conditions: in vivo; how it was run: as §3
Salmonella typhimurium [28] = test: Antimutagenic activity against Salmonella typhimurium TA1535 assessed as inhibition of NaN3-induced mutation at 50 ug/plate preincubated for 30 mins followed by top agar addition and measured after 48 hrs in presence of liver S9 fraction by Ames test relative to control; format: organism-based; conditions: salmonella enterica subsp. enterica serovar typhimurium, s9, 48 h
Mus musculus [29] = test: Anticonvulsant activity in CF-1 mouse model of maximal electroshock-induced seizure assessed as suppression of tonic hind limb extension at 30 mg/kg, ip measured at 4 hrs post dose; format: functional, organism-based; how it was run: as §1
[30] = Neurotoxicity in Sprague-Dawley rat at 30 mg/kg, po measured after 0.5 hrs by rotarod test; format: toxicity, organism-based; conditions: in vivo
How it was run: (§5)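 Rat neurotoxicity after i.p. or p.o. dosing was scored as animals impaired / animals tested at each time point. For p.o. dosing, TD50 was obtained by probit analysis.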

[31] = Neurotoxicity in Sprague-Dawley rat at 30 mg/kg, po measured after 4 hrs by rotarod test; format: toxicity, organism-based; conditions: in vivo; how it was run: as §5
[32] = Neurotoxicity in Sprague-Dawley rat at 30 mg/kg, po measured after 1 hr by rotarod test; format: toxicity, organism-based; conditions: in vivo; how it was run: as §5
Rattus norvegicus [33] = test: Anticonvulsant activity in Sprague-Dawley rat model of maximal electroshock-induced seizure assessed as suppression of tonic hind limb extension at 30 mg/kg, po measured at 1 hr post dose; format: functional, organism-based
How it was run: (§6)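 Rats given 30 mg/kg p.o. and tested by maximal electroshock at 150 mA. Scored as number protected / number tested (4 per group) at 0.25, 0.5, 1, 2 and 4 h after dosing.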

Rattus norvegicus [34] = test: Anticonvulsant activity in Sprague-Dawley rat model of maximal electroshock-induced seizure assessed as suppression of tonic hind limb extension at 30 mg/kg, po measured at 2 hrs post dose; format: functional, organism-based; how it was run: as §6
[35] = Neurotoxicity in Sprague-Dawley rat at 30 mg/kg, po measured after 0.25 hrs by rotarod test; format: toxicity, organism-based; conditions: in vivo; how it was run: as §5
Mus musculus [36] = test: Anticonvulsant activity in CF-1 mouse model of maximal electroshock-induced seizure assessed as suppression of tonic hind limb extension at 100 mg/kg, ip measured at 1 hr post dose; format: functional, organism-based; how it was run: as §1
[37] = Neurotoxicity in Sprague-Dawley rat at 30 mg/kg, po measured after 2 hrs by rotarod test; format: toxicity, organism-based; conditions: in vivo; how it was run: as §5
[38] = Neurotoxicity in CF-1 mouse at 100 mg/kg, ip measured after 1 hr by rotarod test; format: toxicity, organism-based; conditions: in vivo; how it was run: as §3

Row | SMILES | Activity (Mus musculus [1]) | Activity (Mus musculus [3]) | Activity [4] | Activity (Mus musculus [7]) | Activity (Mus musculus [9]) | Activity (Mus musculus [10]) | Activity (Mus musculus [12]) | Activity [13] | Activity [16] | Activity (Mus musculus [18]) | Activity (Mus musculus [19]) | Activity (Mus musculus [21]) | Activity (Mus musculus [22]) | Activity (Mus musculus [25]) | Activity [27] | Activity (Mus musculus [29]) | also measured
1 | Cc1cccc(C)c1OCC(=O)NCC(O)c1ccccc1 (centres undefined) | inactive | inactive | Non-Toxic | inactive | inactive | inactive | inactive | Non-Toxic | Non-Toxic | inactive | inactive | inactive | inactive | inactive | Non-Toxic | inactive | inhibition (INH) (Salmonella typhimurium [2]): 41%; inhibition (INH) (Salmonella typhimurium [5]): 51%; Activity index [6]: 0.7 to 1.7; inhibition (INH) (Salmonella typhimurium [8]): 17%; Activity [11]: Non-Toxic; inhibition (INH) (Salmonella typhimurium [14]): 45%; Activity index [15]: 0.7 to 1.7; inhibition (INH) (Salmonella typhimurium [17]): 35%; Activity index [20]: 0.7 to 1.7; inhibition (INH) (Salmonella typhimurium [23]): 13%; inhibition (INH) (Salmonella typhimurium [24]): 45%; Activity index [26]: 0.7 to 1.7; inhibition (INH) (Salmonella typhimurium [28]): 58%
2 | Cc1cccc(C)c1OCC(=O)NC(C)CO (centres undefined) | inactive | inactive | Non-Toxic | inactive | inactive | inactive | inactive | Non-Toxic | Non-Toxic | inactive | inactive | inactive | Active | inactive | Toxic | inactive | Activity [30]: Non-Toxic; Activity [31]: Non-Toxic; Activity [32]: Non-Toxic; Activity (Rattus norvegicus [33]): inactive; Activity (Rattus norvegicus [34]): inactive; Activity [35]: Non-Toxic; Activity (Mus musculus [36]): inactive; Activity [37]: Non-Toxic; Activity [38]: Non-Toxic
